# Measured values reported in ChEMBL document CHEMBL5038641, “Development of PDE6D and CK1α Degraders through Chemical Derivatization of FPFT-2216” (J Med Chem, 2022).
# pIC50: −log10 of the molar value. The source made the active and inactive calls. The rule behind the calls is not given here.
# Columns and labels:
# [1] = target: T1, Protein cereblon/Zinc finger protein Aiolos (Homo sapiens) (UniProt Q96SW2+Q9UKT9); assay: Protac activity at CRBN/IKZF3 in human MOLT-4 cells assessed as induction of IKZF3 degradation at 250 nM measured after 4 hrs by proteome mass spectrometry
# [2] = target: T1, Protein cereblon/Zinc finger protein Aiolos (Homo sapiens); assay: Protac activity at CRBN/IKZF3 in human MOLT-4 cells assessed as induction of IKZF3 degradation at 1 microM measured after 4 hrs by Immunoblotting analysis; assay type: cell-based
# In short: (§1)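 MOLT4 cells treated for 4 h, either at a single 1 µM screening dose or across a concentration series. Lysates were made in RIPA with protease/phosphatase inhibitors, and 20 μg protein was resolved by SDS-PAGE and transferred to nitrocellulose. PDE6D, IKZF1, IKZF3 and CK1α were immunoblotted against β-actin and detected with IRDye secondaries.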
# [3] = target: T2, Cereblon/Ikaros (Homo sapiens) (UniProt Q96SW2+Q13422); assay: Protac activity at CRBN/IKZF1 in human MOLT-4 cells assessed as induction of IKZF1 degradation at 1 microM measured after 4 hrs by Immunoblotting analysis; assay type: cell-based
# In short: as §1
# [4] = target: T2, Cereblon/Ikaros (Homo sapiens); assay: Protac activity at CRBN/IKZF1 in human MOLT-4 cells assessed as induction of IKZF1 degradation at 250 nM measured after 4 hrs by proteome mass spectrometry
# [5] = target: T3, Cereblon/Casein kinase I alpha (Homo sapiens) (UniProt P48729+Q96SW2); assay: Protac activity at CRBN/CK1alpha in human MOLT-4 cells assessed as induction of CK1alpha degradation at 1 microM measured after 4 hrs by Immunoblotting analysis; assay type: cell-based
# In short: as §1
# [6] = target: T4, Protein cereblon/Retinal rod rhodopsin-sensitive cGMP 3',5'-cyclic phosphodiesterase subunit delta (Homo sapiens, UniProt O43924+Q96SW2); assay: Protac activity at CRBN/PDE6D in human MOLT-4 cells assessed as induction of PDE6D degradation at 1 microM measured after 4 hrs by Immunoblotting analysis; assay type: cell-based
# In short: as §1
# Target sequence in this assay (O43924 whole entry, looked up): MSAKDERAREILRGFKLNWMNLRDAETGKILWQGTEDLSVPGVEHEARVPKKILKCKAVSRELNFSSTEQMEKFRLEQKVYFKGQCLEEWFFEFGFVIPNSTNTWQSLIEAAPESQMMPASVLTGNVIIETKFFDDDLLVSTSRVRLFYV
# Target sequence in this assay (Q96SW2 whole entry, looked up): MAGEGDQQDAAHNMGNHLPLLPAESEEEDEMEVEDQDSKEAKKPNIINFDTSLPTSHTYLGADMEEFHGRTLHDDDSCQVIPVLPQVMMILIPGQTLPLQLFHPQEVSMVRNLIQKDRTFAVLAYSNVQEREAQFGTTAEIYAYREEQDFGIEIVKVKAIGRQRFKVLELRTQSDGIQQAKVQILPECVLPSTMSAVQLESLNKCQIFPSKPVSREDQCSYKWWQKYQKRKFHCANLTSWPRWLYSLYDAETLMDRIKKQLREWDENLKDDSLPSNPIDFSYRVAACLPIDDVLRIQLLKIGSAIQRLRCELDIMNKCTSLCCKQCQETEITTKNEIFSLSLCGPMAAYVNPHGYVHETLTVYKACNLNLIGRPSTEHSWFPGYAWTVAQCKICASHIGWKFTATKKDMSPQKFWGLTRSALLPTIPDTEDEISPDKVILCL
# [7] = test system: MIA PaCa-2; assay: Antiproliferative activity against human MIA PaCa-2 cells assessed as reduction in cell viability measured after 3 days by Celltiter-Glo assay; assay type: functional, cell-based; settings: for Activity: time 3.0 day; for pIC50: MIA PaCa-2, 72 h
# In short: (§2)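 Cells grown per supplier recommendations with 10% FBS plus penicillin/streptomycin and mycoplasma-checked. 800 cells per well in 384-well format, dosed the next day at the indicated concentrations; depending on the agent, dosing was once or daily. Viability was read by CellTiter-Glo luminescence after three days of treatment, with a 20 min incubation before reading.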
# [8] = test system: PaTu 8988t; assay: Antiproliferative activity against human PaTu 8988t cells assessed as reduction in cell viability measured after 3 days by Celltiter-Glo assay; assay type: functional, cell-based; settings: for Activity: time 3.0 day; for pIC50: 72 h
# In short: as §2
# [9] = target: T4, Protein cereblon/Retinal rod rhodopsin-sensitive cGMP 3',5'-cyclic phosphodiesterase subunit delta; assay: Protac activity at CRBN/PDE6D in human MM1.S cells assessed as induction of PDE6D degradation measured after 4 hrs by Immunoblotting analysis; assay type: cell-based
# In short: (§3)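 Jurkat or MM.1S cells given the indicated concentrations, up to 1 µM, for 4 h. RIPA lysates (30 min on ice) with 20 μg protein per lane were separated by SDS-PAGE and transferred to nitrocellulose. Blots were probed for PDE6D, IKZF1 (1:1000), IKZF3 (1:1000) and CK1α, with β-actin control and IRDye fluorescent secondary detection.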
# [10] = target: T4, Protein cereblon/Retinal rod rhodopsin-sensitive cGMP 3',5'-cyclic phosphodiesterase subunit delta; assay: Protac activity at CRBN/PDE6D in human MOLT-4 cells assessed as induction of PDE6D degradation measured after 4 hrs by Immunoblotting analysis; assay type: cell-based
# In short: as §1
# [11] = test system: AGS; assay: Antiproliferative activity against human AGS cells assessed as reduction in cell viability measured after 3 days by Celltiter-Glo assay; assay type: functional, cell-based; settings: for Activity: time 3.0 day; for pIC50: 72 h
# In short: as §2
# [12] = test system: NCI-H358; assay: Antiproliferative activity against human NCI-H358 cells assessed as reduction in cell viability measured after 3 days by Celltiter-Glo assay; assay type: functional, cell-based; settings: for Activity: time 3.0 day; for pIC50: NCI-H358, 72 h
# In short: as §2
# [13] = target: T4, Protein cereblon/Retinal rod rhodopsin-sensitive cGMP 3',5'-cyclic phosphodiesterase subunit delta; assay: Protac activity at CRBN/PDE6D in human Jurkat cells assessed as induction of PDE6D degradation measured after 4 hrs by Immunoblotting analysis; assay type: cell-based
# In short: as §3
# [14] = target: T2, Cereblon/Ikaros (Homo sapiens); assay: Protac activity at CRBN/IKZF1 in human MOLT-4 cells assessed as induction of IKZF1 degradation measured after 4 hrs by Immunoblotting analysis; assay type: cell-based
# In short: as §1
# [15] = target: T3, Cereblon/Casein kinase I alpha (Homo sapiens); assay: Protac activity at CRBN/CK1alpha in human MM1.S cells assessed as induction of CK1alpha degradation at 40 nM measured after 4 hrs by Immunoblotting analysis; assay type: cell-based
# In short: as §3
# [16] = target: T1, Protein cereblon/Zinc finger protein Aiolos (Homo sapiens); assay: Protac activity at CRBN/IKZF3 in human MOLT-4 cells assessed as induction of IKZF3 degradation measured after 4 hrs by Immunoblotting analysis; assay type: cell-based
# In short: as §1
# [17] = target: T2, Cereblon/Ikaros (Homo sapiens); assay: Protac activity at CRBN/IKZF1 in human Jurkat cells assessed as induction of IKZF1 degradation measured after 4 hrs by Immunoblotting analysis; assay type: cell-based
# In short: as §3
# [18] = target: T2, Cereblon/Ikaros (Homo sapiens); assay: Protac activity at CRBN/IKZF1 in human MM1.S cells assessed as induction of IKZF1 degradation measured after 4 hrs by Immunoblotting analysis; assay type: cell-based
# In short: as §3
# [19] = target: T1, Protein cereblon/Zinc finger protein Aiolos (Homo sapiens); assay: Protac activity at CRBN/IKZF3 in human Jurkat cells assessed as induction of IKZF3 degradation measured after 4 hrs by Immunoblotting analysis; assay type: cell-based
# In short: as §3
# [20] = target: T1, Protein cereblon/Zinc finger protein Aiolos (Homo sapiens); assay: Protac activity at CRBN/IKZF3 in human MM1.S cells assessed as induction of IKZF3 degradation measured after 4 hrs by Immunoblotting analysis; assay type: cell-based
# In short: as §3
# [21] = target: DNA-binding protein Ikaros (Homo sapiens) (UniProt Q13422); assay: Induction of IKZF1 degradation in human CRBN-null MOLT4 cells at 8 to 200 nM incubated for 4 hrs by Immunoblotting analysis; assay type: cell-based; settings: MOLT-4, dose 8-200 nM
# [22] = target: Retinal rod rhodopsin-sensitive cGMP 3',5'-cyclic phosphodiesterase subunit delta (Homo sapiens) (UniProt O43924); assay: Induction of PDE6D degradation in human CRBN-null MOLT4 cells at 8 to 200 nM incubated for 4 hrs by Immunoblotting analysis; assay type: cell-based; settings: MOLT-4, dose 8-200 nM
# Sequence of Retinal rod rhodopsin-sensitive cGMP 3',5'-cyclic phosphodiesterase subunit delta (Homo sapiens) (O43924 whole entry): as the sequence (O43924 whole entry, looked up) above
# T1 sequence (Q96SW2 whole entry, looked up): as the sequence (Q96SW2 whole entry, looked up) above
# T1 sequence (Q9UKT9 whole entry, looked up): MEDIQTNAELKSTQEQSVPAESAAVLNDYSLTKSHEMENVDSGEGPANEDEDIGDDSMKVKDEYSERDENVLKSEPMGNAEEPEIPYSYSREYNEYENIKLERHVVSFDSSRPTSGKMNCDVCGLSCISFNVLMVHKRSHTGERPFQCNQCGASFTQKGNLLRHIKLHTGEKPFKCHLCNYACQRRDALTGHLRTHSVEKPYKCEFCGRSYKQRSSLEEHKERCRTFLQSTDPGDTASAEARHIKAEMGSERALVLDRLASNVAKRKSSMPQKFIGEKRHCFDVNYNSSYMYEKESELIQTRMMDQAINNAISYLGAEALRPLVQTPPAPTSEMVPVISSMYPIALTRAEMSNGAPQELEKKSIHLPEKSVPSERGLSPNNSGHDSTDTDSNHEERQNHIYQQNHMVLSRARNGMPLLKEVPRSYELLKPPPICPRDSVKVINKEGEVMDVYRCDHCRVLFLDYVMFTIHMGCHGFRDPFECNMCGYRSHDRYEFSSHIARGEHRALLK
# T3 sequence (P48729 2-337 limits assumed): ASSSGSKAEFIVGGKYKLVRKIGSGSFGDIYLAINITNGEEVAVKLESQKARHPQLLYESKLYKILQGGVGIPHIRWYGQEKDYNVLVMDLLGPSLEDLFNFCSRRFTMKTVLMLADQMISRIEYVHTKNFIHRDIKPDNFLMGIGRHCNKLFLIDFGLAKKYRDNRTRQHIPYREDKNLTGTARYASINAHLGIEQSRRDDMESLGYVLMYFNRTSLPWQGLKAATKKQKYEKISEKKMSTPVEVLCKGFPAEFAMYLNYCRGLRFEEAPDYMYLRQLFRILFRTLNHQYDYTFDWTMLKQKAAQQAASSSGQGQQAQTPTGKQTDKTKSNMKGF
# T3 sequence (Q96SW2 whole entry partner): as the sequence (Q96SW2 whole entry, looked up) above
# Sequence of DNA-binding protein Ikaros (Homo sapiens) (Q13422 whole entry): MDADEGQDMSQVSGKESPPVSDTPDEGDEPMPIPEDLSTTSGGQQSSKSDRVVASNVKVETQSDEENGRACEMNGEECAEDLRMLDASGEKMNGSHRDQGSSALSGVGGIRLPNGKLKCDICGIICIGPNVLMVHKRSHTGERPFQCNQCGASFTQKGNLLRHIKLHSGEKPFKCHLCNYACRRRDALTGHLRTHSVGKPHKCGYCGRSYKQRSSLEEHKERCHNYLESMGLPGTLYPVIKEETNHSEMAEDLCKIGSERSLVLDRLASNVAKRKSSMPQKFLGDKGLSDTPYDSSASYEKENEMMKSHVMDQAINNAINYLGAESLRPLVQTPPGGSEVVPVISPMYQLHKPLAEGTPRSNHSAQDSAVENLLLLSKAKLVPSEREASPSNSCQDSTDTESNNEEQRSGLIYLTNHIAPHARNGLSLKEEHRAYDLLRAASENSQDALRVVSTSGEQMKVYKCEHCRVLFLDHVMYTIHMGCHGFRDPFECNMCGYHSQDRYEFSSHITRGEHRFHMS
Activity [2],Activity [3],Activity [5],Activity [6],SMILES,Activity [7],Activity [8],Activity [11],Activity [12],other results
inactive,inactive,70%,inactive,COc1c(-c2cn(C3CCC(=O)NC3=O)nn2)csc1C(=O)N1CCCC1 (stereo unspecified),,,,,Activity [1]: inactive; Activity [4]: inactive
,,Active,Active,O=C1CCC(n2cc(-c3ccsc3)nn2)C(=O)N1 (stereo unspecified),inactive,inactive,inactive,inactive,DC50 [9]: < 200 nM; DC50 [10]: < 200 nM; DC50 [13]: < 200 nM
,,,,CNc1nccc(CN([C@H]2CC[C@H](N)CC2)S(=O)(=O)c2ccc(S(=O)(=O)N(Cc3ccc(Cl)cc3)C3CCCC3)cc2)n1,,,,,pIC50 [7]: 6.29; pIC50 [8]: 5.92; pIC50 [11]: 5.92; pIC50 [12]: 6.02
inactive,inactive,70%,inactive,COc1c(-c2cn(C3CCC(=O)NC3=O)nn2)csc1C(=O)NC1CCCC1 (stereo unspecified),,,,,
,,,,C=C(F)C(=O)N1CCN(c2nc(OC[C@@H]3CCCN3C)nc3c2CCN(c2cccc4cccc(Cl)c24)C3)C[C@@H]1CC#N [ADAGRASIB],,,,,pIC50 [7]: 8.40; pIC50 [8]: 5.52; pIC50 [11]: 5.85; pIC50 [12]: 8.22
inactive,inactive,inactive,Active,CSc1cscc1-c1cn(C2CCC(=O)NC2=O)nn1 (stereo unspecified),inactive,inactive,inactive,inactive,Activity [14]: inactive; Activity [9]: Active; Activity [10]: Active; Activity [15]: 50%; Activity [16]: inactive; Activity [17]: inactive; Activity [18]: inactive; Activity [13]: Active; Activity [19]: inactive; Activity [20]: inactive
,,,,COc1cscc1-c1cn(C2CCC(=O)NC2=O)nn1 (stereo unspecified),inactive,inactive,inactive,inactive,Activity [21]: inactive; Activity [22]: inactive
